Assays:
TCPTP = molecular target: T1, TCPTP (Homo sapiens, UniProt P17706); assay: TCPTP enzyme inhibition; type: biochemical; conditions: read-out: % Inhib. TCPTP @ 1 μM
T1 sequence (P17706 1-341 limits assumed): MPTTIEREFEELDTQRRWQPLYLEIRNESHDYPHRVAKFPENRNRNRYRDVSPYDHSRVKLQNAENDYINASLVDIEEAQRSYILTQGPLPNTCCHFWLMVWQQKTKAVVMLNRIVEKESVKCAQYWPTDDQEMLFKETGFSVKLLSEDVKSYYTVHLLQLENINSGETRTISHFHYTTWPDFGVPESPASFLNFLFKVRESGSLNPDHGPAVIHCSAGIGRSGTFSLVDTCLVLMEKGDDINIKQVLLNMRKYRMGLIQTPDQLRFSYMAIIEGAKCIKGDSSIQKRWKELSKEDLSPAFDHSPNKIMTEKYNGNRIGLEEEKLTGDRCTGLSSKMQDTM
Procedure, shortened: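 Selectivity counter-screen using recombinant 341-amino-acid TCPTP mixed with test compound at 1 μM. Substrate pNPP added, and hydrolysis read as absorbance increase at 405 nm. Each point run in duplicate; output is percent inhibition.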

PTP1B = molecular target: T2, PTP1B (Homo sapiens, UniProt P18031); assay: PTP1B enzyme inhibition; type: biochemical; conditions: for inhibition at 1 µM: read-out: % Inhib. PTP1B @ 1 μM
T2 sequence (P18031 1-322 limits assumed): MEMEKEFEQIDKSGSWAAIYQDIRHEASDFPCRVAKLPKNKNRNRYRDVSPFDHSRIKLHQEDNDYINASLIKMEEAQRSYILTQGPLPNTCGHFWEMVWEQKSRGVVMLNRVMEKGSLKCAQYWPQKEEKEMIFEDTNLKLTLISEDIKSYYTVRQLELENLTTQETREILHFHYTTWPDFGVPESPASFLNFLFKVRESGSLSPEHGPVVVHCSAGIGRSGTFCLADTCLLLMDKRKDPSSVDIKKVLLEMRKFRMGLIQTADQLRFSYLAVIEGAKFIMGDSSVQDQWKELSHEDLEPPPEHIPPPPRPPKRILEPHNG
Procedure, shortened: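 Recombinant 322-amino-acid PTP1B preincubated with test compound; pNPP substrate then added and hydrolysis followed as absorbance increase at 405 nm. IC50 fitted from increasing compound concentrations, each point in duplicate. Percent inhibition also taken at 1 μM.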

C2 C12 myotubes = assay: Glucose uptake; type: cell-based, Mouse; conditions: 2 μM, 90 min, 2-NBDG 0.1 mM
Procedure, shortened: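 Mouse C2C12 myoblasts grown in DMEM with 10 % heat-inactivated FBS and penicillin/streptomycin (37 °C, 5 % CO2), then differentiated in DMEM with 2 % horse serum, changed every 48 h. Test compound at 2 μM for 90 min (insulin 10 nM, 30 min as positive control), then 0.1 mM 2-NBDG for 30 min. Washed three times with cold PBS. Intracellular fluorescence minus no-2-NBDG autofluorescence, corrected for BCA protein, relative to vehicle; 5 independent experiments, mean ± S.E.M.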

[1] = IC50±SD, soluble 322 amino acids PTP1B, pNPP substrate
[2] = pIC50, soluble 322 amino acids PTP1B

| Structure (SMILES) | inhibition at 1 µM (TCPTP) [%] | SI (selectivity index, percentage inhibition ratio PTP1B/TCPTP at 1 μM) (PTP1B) | inhibition at 1 µM (PTP1B) [%] | IC50 (PTP1B; [1]) [nM] | IC50 (PTP1B; [2]) [nM] | increase of glucose uptake with respect to control cells (C2 C12 myotubes) [%] |
| --- | --- | --- | --- | --- | --- | --- |
| Cc1nc2ccccc2n2cccc12 [Compound 1, 4‐methylpyrrolo[1,2‐a]quinoxaline] | 54 | 0.94 | 51 | – | – | – |
| Cc1nc2ccccc2n2ccnc12 [Compound 2, 4‐Methylimidazo[1,2‐a]quinoxaline] | 44 | 1.97 | 87 | 460 ± 40 | 468 | 15 |
| Cc1nc2ccccc2n2cnnc12 [Compound 3, 4‐Methyl[1,2,4]triazolo[4,3‐a]quinoxaline] | 55 | 1.27 | 70 | 790 ± 10 | 794 | ~30 |
| Cc1nc2ccccc2n2nnnc12 [Compound 4, 4‐Methyltetrazolo[1,5‐a]quinoxaline] | 50 | – | 46 | 1480 ± 70 | 1510 | – |
| c1ccc2c(c1)ncc1nnnn12 [Compound 9, Tetrazolo[1,5‐a]quinoxaline] | 68 | 1.17 | 80 | 620 ± 200 | 631 | – |
| CC1Nc2ccccc2-n2nnnc21 (stereo not shown) [Compound 10, 4‐Methyl‐4,5‐dihydrotetrazolo[1,5‐a]quinoxaline] | 35 | – | 37 | 2170 ± 80 | 2190 | – |

— paper PMC8518816 (Chemmedchem, 2021)
